Active and inactive are the calls of the source. The calls are words filed in the database; no cut-off is given here.
Key:
SARS-CoV-2 = test: Antiviral activity against SARS coronavirus 2 infected in African green monkey Vero cells assessed as blockade of viral proliferation at 25 uM incubated for 48 hrs by cytopathic effect assay; type: functional, organism-based; conditions: Severe acute respiratory syndrome coronavirus 2
[1] = Inhibition of recombinant C-terminal His-tagged SARS coronavirus 2 3CL protease using Boc-Abu-Tle-Leu-Gln-AMC as substrate incubated for 5 mins by Cheng-Prusoff equation analysis; parameters: species or system Severe acute respiratory syndrome coronavirus 2
Summary of the method: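 His-tagged 3CLpro (8 ng/μL final) was assayed in 50 mM MOPS pH 7.2 with 10 mM NaCl, 1 mM EDTA and 0.01% Triton X-100. Substrate was 50 μM final (about Km) and DMSO 4% final. Inhibitor and substrate were preincubated 5 min at 37 °C, then enzyme was added and fluorescence (ex 360/em 460 nm) read for 10 min. At least 11 concentrations were tested; IC50 came from nonlinear regression and Ki from Cheng–Prusoff. n = 3.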

CC(C)C[C@H](NC(=O)c1nc2ccccc2[nH]1)C(=O)N[C@@H](C[C@@H]1CCNC1=O)C(=O)c1nc2ccccc2s1
Activity (SARS-CoV-2): Active | Ki [1]: 32.1 nM
